Avidin bead fluor: avidin bead compound fluorescence profile; Avidin beads, compound fluorescence 488/530 nm, flow cytometry; hits give high values; fluorescence (KMESF) at 10 µM; AID 1775; hit rate 0.38% among 220,000; in the data active = fluorescence above about 47
ABCB1 block: inhibitors of human ABCB1 transporter, ABCG2 counter-screen; hit rate 0.067% among 190,000; AID 1326; P08183; inhibition, % at 6.6 µM; CCRF-Adr cells, JC-1 efflux, flow cytometry; in the data active = inhibition above about 40%;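 note: higher value means more JC-1 retained so stronger ABCB1 efflux block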
ABCG2 block: blocks JC-1 efflux by human ABCG2 transporter | Q9UNQ0 | IgMXP3 cells, flow cytometry | inhibition, % at 6.6 µM | hit rate 0.1% among 190,000 | AID 1325;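 active = inhibition above 80%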
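Test system: IgMXP3 (ABCG2) plus far-red-tagged CCRF-Adr (ABCB1) cells / Amount: 3 million cells/mL in well / Reagent: JC-1 transporter substrate / Timing: 10 min compound exposure, 25 °C / Signal: flow cytometry, 530 nm JC-1 signal / Read-out: percent efflux inhibition, scaled nicardipine 100% to DMSO 0% / Benchmarks: nicardipine as high control, DMSO as low control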
PKD1 kinase inh: inhibitors of human PKD1 kinase | Q15139 | PKD1 kinase fluorescence polarization assay | inhibition, % (no concentration beside the values) | hit rate 0.056% among 200,000 | AID 797
GSH bead fluor: compound fluoresces at 488/530 nm on GSH beads; GSH beads flow cytometry, compound fluorescence 488/530 nm; hits give high values; fluorescence (KMESF) at 10 µM; hit rate 0.25% among 190,000; in the data active = fluorescence above about 89;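 note: glutathione beads carrying GST-tagged Bcl family fusion proteins plus one bare bead set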
L major viab: Leishmania major promastigote growth inhibition | Leishmania major promastigotes, resazurin fluorescence viability | inhibition, % at 10 µM | hit rate 9% among 200,000;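 note: promastigotes grown with compound for 44 hours at 28 °C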
Numbers stand for hits; – = inactive; · = no result shown. This is one part of a sample in which hits are shown more often than they occur. Cut-off read from the data, not from the text of the source, unless noted: active = inhibition above about 50%; inactive = the rest.

SMILES | Avidin bead fluor | ABCB1 block | ABCG2 block | PKD1 kinase inh | GSH bead fluor | L major viab
C=C(C)COc1ccc(-c2n[nH]c(C)c2Oc2ccccc2OC)c(O)c1 | – | – | – | – | – | 75.8
COc1cccc(CC(NC(C)=O)C(=O)NC2CCN(S(=O)(=O)c3ccc(NC(C)=O)cc3)CC2)c1 (configuration not stated) | – | – | – | – | – | –
Cc1cccc2cc(C(c3nnnn3Cc3ccccc3)N3CCN(C)CC3)c(=O)[nH]c12 (configuration not stated) | – | – | – | – | – | –
Nc1ccc(-c2nc3ccc(N)cc3[nH]2)cc1 | – | – | – | – | – | –
O=C(c1ccc2c3c(cccc13)CC2)C1CCCN(Cc2cccnc2)C1 (configuration not stated) | – | – | – | – | – | 96
COc1ccc(-c2nc3oc4cc(OC)ccc4c(=O)c3c(=O)n2Cc2ccco2)cc1 | – | – | – | – | – | 73.2
CC(=O)Nc1ccc(/C=N/NC(=O)CNC(=O)c2ccccc2)cc1 | – | – | – | – | – | –
COc1cc(CN2CCN(c3ccccc3C)CC2)cc([N+](=O)[O-])c1O | – | – | – | – | – | –
Cc1ccc2nc(-c3ccc(NC(=S)NC4CC(C)(C)NC(C)(C)C4)cc3)sc2c1 | – | – | – | – | – | 98
FC(F)(F)c1cccc(NC(=S)NCc2ccc(Cl)cc2)c1 | – | – | – | – | – | –
Cc1c(C(=O)Nc2ccc(-c3nnc4n3CCCCC4)cc2)oc2ccc(Br)cc12 | – | – | – | – | – | –
O=C(N/N=C/c1ccccn1)c1ccc([N+](=O)[O-])cc1 | – | – | – | – | – | 55
FC(F)(F)c1cnc(COc2ccc(Cl)cc2Cl)c(Cl)c1 | – | · | · | · | · | ·
O=C(c1cc2sccc2n1Cc1ccc(F)cc1)N1CCCc2ccccc21 | – | – | – | – | – | 78
Cc1ccc(CNc2nc(N)c([N+](=O)[O-])c(NCc3ccccc3)n2)cc1 | – | – | – | – | – | 70
O=C(Nc1ccccn1)c1ccc(S(=O)(=O)c2ccc(Cl)cc2)cc1 | – | – | – | – | – | 76
O=C(/C=C/c1ccc(F)cc1)NC(=S)Nc1ccccc1C(=O)NC1CCCCC1 | – | – | – | – | – | –
COc1cc(CNC2CCCCCCC2)cc(Br)c1OCC#N | – | – | – | – | – | 75
COc1cc(C(=O)COC(=O)Cc2cnc3sccn23)cc(OC)c1OC | – | – | – | – | – | –
CCC(C)(C)C1CCc2nc3ccccc3c(C(=O)OC(C)C(=O)Nc3c(C)n(C)n(-c4ccccc4)c3=O)c2C1 (configuration not stated) | – | – | – | – | – | 83.7
Cc1n[nH]c(C)c1S(=O)(=O)N1CCCC(C(=O)N2CCN(c3ccc(Cl)cc3)CC2)C1 (configuration not stated) | – | – | – | – | – | 52
COc1ccccc1N1C(=O)C2C(c3ccc(F)cc3)NN(C(=O)c3ccc(C)cc3)C2C1=O (configuration not stated) | – | – | – | – | – | –
Cc1ccc(NC(=O)Cn2cc(C(F)(F)F)cc(Cl)c2=O)cc1Cl | – | – | – | – | – | –
Clc1ccc2nc(CSCc3ccccc3)cn2c1 | – | – | – | – | – | –
CSc1ncccc1C(=O)Nc1nnc(C2CC2)s1 | – | – | – | – | – | –
SMILES | Avidin bead fluor | ABCB1 block | ABCG2 block | PKD1 kinase inh | GSH bead fluor | L major viab
Cc1ccoc1C(=O)NCCNc1ccc(Cl)cc1[N+](=O)[O-] | – | – | – | – | – | 83
C=CCCC(=O)Nc1nc(C)c(-c2csc(Nc3cccc(OC)c3)n2)s1 | – | – | – | – | – | –
CCCCCC1CC(CC#CCN2CCOCC2)C(=O)O1 (configuration not stated) | – | – | – | – | – | –
CC(=O)Nc1ccc(S(=O)(=O)N[C@@H](C)C(=O)OCc2cc([N+](=O)[O-])cc3c2OCOC3)cc1 | – | · | · | · | · | ·
CCN1CCN(S(=O)(=O)c2ccc(OC)c(Br)c2)CC1 | – | – | – | – | – | 84.3
OCC1CCCN(C(=S)Nc2ccc(Nc3ccccc3)cc2)C1 (configuration not stated) | – | – | – | – | – | –
C=CCOc1ccccc1CNCc1ccc(F)cc1 | – | – | – | – | – | 56.5
CSCCC(Nc1ccc(S(=O)(=O)N2CCOCC2)cc1[N+](=O)[O-])C(=O)OCC(=O)NCC(C)C (configuration not stated) | – | – | – | – | – | 65
CCN(CC)S(=O)(=O)c1ccc(C)c(NC(=O)CN2CCN(C)CC2)c1 | – | · | · | · | · | ·
CCOc1ccc(/C=C/C(=O)c2ccccc2)cc1OC | – | · | – | – | – | 99.4
CCc1nc(C)cn1S(=O)(=O)c1ccc(Cl)c(Cl)c1Cl | – | – | – | – | – | 97
O=C(c1cc(N2C(=O)C3C4CCC(C4)C3C2=O)ccc1Cl)N1CCCCCC1 (configuration not stated) | – | – | – | – | – | –
COc1ccc(CCn2c(=N)c(C(=O)N3CCN(C)CC3)cc3c(=O)n4ccccc4nc32)cc1 | – | – | – | – | – | 88
CCOc1ncccc1C(=O)Nc1ccc(F)c(Cl)c1 | – | – | – | – | – | –
CCOc1cc(NC(=S)NCCCN2CCOCC2)c(OCC)cc1NC(=O)C1CCCCC1 | – | – | – | – | – | –
Cc1cccc(OCC(O)CN2CC3(C)CC2CC(C)(C)C3)c1 (configuration not stated) | – | – | – | – | – | –
Fc1ccc(/C=N/Nc2ccccn2)cc1 | – | – | – | – | – | 69
COc1ccccc1NC(=O)C1CCCCC1 | 90 | – | – | – | – | –
O=C(CNC(=O)c1ccc(S(=O)(=O)N2CCCC2)cc1)N/N=C/c1ccc(F)cc1 | – | – | – | – | – | 55
N=C1C(c2nc3ccccc3s2)=C(O)CN1c1ccccc1 | – | – | – | – | – | –
CCC(C)(C(=O)NC1CCCC1)N(Cc1ccco1)C(=O)c1ccc2c(c1)OCO2 (configuration not stated) | – | – | – | – | – | –
O=c1oc2ccccc2c(O)c1/C=N/c1ccccn1 | – | – | – | – | 263 | –
COc1ccc(N2CCc3c(C)nc4c(OC)cccc4c32)cc1 | – | – | – | – | – | 100
COc1ccc(C(C)=O)cc1CSc1nnc(Nc2ccccc2)s1 | – | – | – | – | – | –
COc1ccc(CCNC(=O)c2cc(-c3cc(C)c(C)cc3O)n[nH]2)cc1OC | 90 | – | – | – | – | –
SMILES | Avidin bead fluor | ABCB1 block | ABCG2 block | PKD1 kinase inh | GSH bead fluor | L major viab
CC1CCCN(CCOCCOc2ccc(Br)cc2Cl)C1 (configuration not stated) | – | – | – | – | – | 97
CCOc1c(Br)cc(CNC2CCCCCCC2)cc1OC | – | – | – | – | – | 60
O=C(O)C1=C[C@H](c2csc3ccccc23)C[C@H](OCCCCO)O1 | – | – | – | – | – | –
CCc1ccc(N2C(=O)c3cc(N4CCOCC4)c([N+](=O)[O-])cc3C2=O)cc1 | – | – | – | – | – | –
COc1ccc(C2c3c(-c4ccccc4O)n[nH]c3C(=O)N2CCc2ccc(OC)c(OC)c2)cc1 (configuration not stated) | – | – | – | – | – | 89.3
Cn1nc(-c2ccccc2)c(CSc2ccccc2Cl)c1Cl | – | – | – | – | – | –
